Experimental data as given in ChEMBL document CHEMBL2016446, “Trivalent ultrashort lipopeptides are potent pH dependent antifungal agents” (J Med Chem, 2012).
Converted amounts (≈) assume the structure as drawn. The source made the active and inactive calls. The calls are words filed in the database; no cut-off is given here.

What was measured:
[1] = Stability of the compound at 1 ug/uL after 2 hrs by RP-HPLC analysis in presence of proteinase K; assay type: ADME; conditions: 2 h
How it was run: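 Peptide at 1 μg/μL in PBS (400 μL) mixed with 8 μL proteinase K solution (5 μg/μL; 2% DMSO final). Intact peptide quantified by RP-HPLC on a C4 column, 0.1% TFA water/acetonitrile, 10–90% B over 40 min. Measured against a peptide injection taken before enzyme addition. Melittin served as enzyme-activity control.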

[2] = tested on: Aspergillus fumigatus; experiment: Induction of membrane damage in Aspergillus fumigatus at 1.56 to 100 uM at pH 7.5 by Sytox green-based fluorescence assay; assay type: functional, organism-based
How it was run: (§1)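 A. fumigatus at 2 × 10^3 CFU/mL in RPMI/MOPS (pH 7.4 or 5.5) was grown 20 h at 35 °C. Sytox green was added at 0.2 μM final in sodium phosphate buffer (pH 5.5 or 7.5) for 15 min. Peptides were then added at 100–1.56 μM final. Fluorescence (ex 485/em 530 nm) was read after 1 h.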

[3] = tested on: Aspergillus fumigatus; experiment: Induction of membrane depolarization in Aspergillus fumigatus at 1.56 to 100 uM at pH 5.5 by DiSC3(5)-based fluorescence assay; assay type: functional, organism-based
How it was run: (§2)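 A. fumigatus was pregrown 20 h at 35 °C from 2 × 10^3 CFU/mL in RPMI/MOPS (pH 7.4 or 5.5). Cells were loaded with DiSC3(5) at 0.2 μM final in sodium phosphate buffer (pH 5.5 or 7.5) for 15 min. Peptides were added at 1.56–100 μM final, and fluorescence (ex 640/em 660 nm) was read after 1 h.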

[4] = tested on: Aspergillus fumigatus; experiment: Induction of membrane damage in Aspergillus fumigatus at 1.56 to 100 uM at pH 5.5 by Sytox green-based fluorescence assay; assay type: functional, organism-based; how it was run: as §1
[5] = tested on: Aspergillus fumigatus; experiment: Induction of membrane depolarization in Aspergillus fumigatus at 1.56 to 100 uM at pH 7.5 by DiSC3(5)-based fluorescence assay; assay type: functional, organism-based; how it was run: as §2
[6] = tested on: Candida albicans; experiment: Antifungal activity against Candida albicans ATCC 10231 after 48 hrs at pH 5.5; assay type: functional; conditions: ATCC 10231, 48 h
How it was run: (§3)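 The method followed CLSI M38-A2 (Aspergillus) or M27-A3. Medium was RPMI 1640 with 0.165 M MOPS and L-glutamine, without NaHCO3, at pH 5.5 or 7.5. Inoculum of 2 × 10^3 CFU/mL was mixed 1:1 with serial 2-fold peptide dilutions. Incubation was at 35 °C: 48 h for A. fumigatus and C. albicans, 72 h for C. neoformans. MIC was read by eye as no growth. Values are averages of duplicates.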

[7] = tested on: Aspergillus fumigatus; experiment: Antifungal activity against Aspergillus fumigatus ATCC 26430 after 48 hrs at pH 7.5; assay type: functional; conditions: ATCC 26430, 48 h; how it was run: as §3
[8] = tested on: Escherichia coli; experiment: Antibacterial activity against Escherichia coli ATCC D21 after 18 to 20 hrs at pH 7.5; assay type: functional, organism-based
How it was run: (§4)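 Broth microdilution in LB: bacterial suspension at 10^6 CFU/mL mixed 1:1 with serial 2-fold peptide dilutions, made from a 1 mg/mL aqueous stock. Strains were E. coli ATCC D21 and S. aureus ATCC 6538P. MIC was the lowest concentration with no growth after 18–20 h. Values are averages of duplicate experiments.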

[9] = tested on: Staphylococcus aureus; experiment: Antibacterial activity against Staphylococcus aureus ATCC 6538P after 18 to 20 hrs at pH 7.5; assay type: functional, organism-based; how it was run: as §4
[10] = tested on: Aspergillus fumigatus; experiment: Antifungal activity against Aspergillus fumigatus ATCC 26430 after 48 hrs at pH 5.5; assay type: functional; conditions: ATCC 26430, 48 h; how it was run: as §3
[11] = tested on: Cryptococcus neoformans; experiment: Antifungal activity against Cryptococcus neoformans ATCC MYA422 after 72 hrs at pH 7.5; assay type: functional; conditions: ATCC MYA422, 72 h; how it was run: as §3
[12] = tested on: Escherichia coli; experiment: Antibacterial activity against Escherichia coli ATCC D21 after 18 to 20 hrs at pH 5.5; assay type: functional, organism-based; how it was run: as §4
[13] = tested on: Staphylococcus aureus; experiment: Antibacterial activity against Staphylococcus aureus ATCC 6538P after 18 to 20 hrs at pH 5.5; assay type: functional, organism-based; how it was run: as §4
[14] = tested on: Candida albicans; experiment: Antifungal activity against Candida albicans ATCC 10231 after 48 hrs at pH 7.5; assay type: functional; conditions: ATCC 10231, 48 h; how it was run: as §3
[15] = tested on: Cryptococcus neoformans; experiment: Antifungal activity against Cryptococcus neoformans ATCC MYA422 after 72 hrs at pH 5.5; assay type: functional; conditions: ATCC MYA422, 72 h; how it was run: as §3

SMILES	Stability [1]	Activity [2]	Activity [3]	Activity [4]	Activity [5]	MIC [6]	MIC [7]	Activity [8]	Activity [9]	MIC [10]	MIC [11]	Activity [12]	Activity [13]	MIC [14]	MIC [15]
CC[C@H](C)[C@H](NC(=O)CN)C(=O)NCC(=O)N[C@@H](C)C(=O)N[C@H](C(=O)N[C@@H](CC(C)C)C(=O)N[C@@H](CCCCN)C(=O)N[C@H](C(=O)N[C@@H](CC(C)C)C(=O)N[C@H](C(=O)N[C@H](C(=O)NCC(=O)N[C@@H](CC(C)C)C(=O)N1CCC[C@H]1C(=O)N[C@@H](C)C(=O)N[C@@H](CC(C)C)C(=O)N[C@H](C(=O)N[C@@H](CO)C(=O)N[C@@H](Cc1c[nH]c2ccccc12)C(=O)N[C@H](C(=O)N[C@@H](CCCCN)C(=O)N[C@@H](CCCNC(=N)N)C(=O)N[C@@H](CCCCN)C(=O)N[C@@H](CCCNC(=N)N)C(=O)N[C@@H](CCC(N)=O)C(=O)N[C@@H](CCC(N)=O)C(N)=O)[C@@H](C)CC)[C@@H](C)CC)[C@@H](C)O)[C@@H](C)O)C(C)C)C(C)C [MELITTIN]	Unstable	Active	Active	Active	Active										
CCCCCCCCCCCCCCCCCC(=O)N[C@@H](Cc1c[nH]cn1)C(=O)N[C@@H](Cc1c[nH]cn1)C(=O)N1CCCN(C(=O)[C@H](Cc2c[nH]cn2)NC(=O)[C@H](Cc2c[nH]cn2)NC(=O)CCCCCCCCCCCCCCCCC)Cc2cc(cc(C(N)=O)c2)CN(C(=O)[C@H](Cc2c[nH]cn2)NC(=O)[C@H](Cc2c[nH]cn2)NC(=O)CCCCCCCCCCCCCCCCC)CCC1		inactive	inactive	inactive	inactive	100 µM (≈ 190 µg/mL)	> 100 µM	inactive	inactive	> 100 µM	> 100 µM	inactive	inactive	> 100 µM	25 µM (≈ 47.5 µg/mL)
C[C@@H]1[C@H](O)[C@@H](C)/C=C/C=C/C=C/C=C/C=C/C=C/C=C/[C@H](O[C@@H]2O[C@H](C)[C@@H](O)[C@H](N)[C@@H]2O)C[C@@H]2O[C@](O)(C[C@@H](O)C[C@@H](O)[C@H](O)CC[C@@H](O)C[C@@H](O)CC(=O)O[C@H]1C)C[C@H](O)[C@H]2C(=O)O [AMPHOTERICIN B]						2.7 µM (≈ 2.5 µg/mL)	0.17 µM (≈ 0.157 µg/mL)			1 µM (≈ 0.924 µg/mL)	0.17 µM (≈ 0.157 µg/mL)			0.33 µM (≈ 0.305 µg/mL)	1.35 µM (≈ 1.25 µg/mL)
CCCCCCCCCCCCCCN[C@@H](Cc1cnc[nH]1)C(=O)N[C@@H](Cc1cnc[nH]1)C(=O)O		inactive	inactive	inactive	inactive	> 100 µM	> 100 µM			50 µM (≈ 24.4 µg/mL)	> 100 µM			> 100 µM	25 µM (≈ 12.2 µg/mL)
